In ChEMBL document CHEMBL1122280, “Analogues of hycanthone and lucanthone as antitumor agents” (1983) one finds T/C data, which are given here for nine compounds.

In assay [1] the test system is P388. The assay can be described thus: In vivo antitumor activity against P-388 lymphocytic leukemia in mice treated with a dose of 200 mg/kg. It is filed as functional, Mus musculus. The essentials:
(§1)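 Mice bearing P-388 leukemia were dosed once daily for 5 days, or once daily for 9 days for the two reference parent drugs. Activity is expressed as a T/C value.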

The subject of assay [2] is P388. Briefly: In vivo antitumor activity against P-388 lymphocytic leukemia in mice treated with a dose of 50 mg/kg. It is filed as functional, Mus musculus. Put shortly: as §1
Assay [3] concerns P388. Briefly: In vivo antitumor activity against P-388 lymphocytic leukemia in mice treated with a dose of 12.5 mg/kg. It is filed as functional, Mus musculus. The essentials: as §1
For assay [4], the system named is P388. The assay can be described thus: In vivo antitumor activity against P-388 lymphocytic leukemia in mice treated with a dose of 25 mg/kg. It is filed as functional, Mus musculus. Put shortly:
as §1

Assay [5] has as its system P388. The assay can be described thus: In vivo antitumor activity against P-388 lymphocytic leukemia in mice treated with a dose of 100 mg/kg. It is filed as functional, Mus musculus. The essentials: as §1
Assay [6] concerns P388. The assay can be described thus: In vivo antitumor activity against P-388 lymphocytic leukemia in mice treated with a dose of 75 mg/kg for 2 days. It is filed as functional, Mus musculus. Put shortly: (§2)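 P-388 leukemia-bearing mice received the drug on only 2 days, day 1 and day 4 after inoculation. Activity is expressed as a T/C value.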
The subject of assay [7] is P388. The assay can be described thus: In vivo antitumor activity against P-388 lymphocytic leukemia in mice treated with a dose of 9.88 mg/kg for 2 days. It is filed as functional, Mus musculus. The essentials: as §2
The test system of assay [8] is P388. Briefly: In vivo antitumor activity against P-388 lymphocytic leukemia in mice treated with a dose of 18.75 mg/kg for 2 days. It is filed as functional, Mus musculus. The essentials: as §2
The test system of assay [9] is P388. The assay can be described thus: In vivo antitumor activity against P-388 lymphocytic leukemia in mice treated with a dose of 37.5 mg/kg for 2 days. It is filed as functional, Mus musculus. Put shortly: as §2
Assay [10] deals with P388. The assay can be described thus: In vivo antitumor activity against P-388 lymphocytic leukemia in mice treated with a dose of 60 mg/kg. It is filed as functional, Mus musculus. Put shortly:
as §1

Assay [11] deals with P388. Briefly: In vivo antitumor activity against P-388 lymphocytic leukemia in mice treated with a dose of 100 mg/kg for 2 days. It is filed as functional, Mus musculus. The settings on record: in the assay text read “for 5 days” for “for 2 days”.
Assay [12] has as its system P388. Briefly: In vivo antitumor activity against P-388 lymphocytic leukemia in mice treated with a dose of 25 mg/kg for 2 days. It is filed as functional, Mus musculus. The settings on record: in the assay text read “for 5 days” for “for 2 days”.
Assay [13] concerns P388. Briefly: In vivo antitumor activity against P-388 lymphocytic leukemia in mice treated with a dose of 50 mg/kg for 2 days. It is filed as functional, Mus musculus. The settings on record: in the assay text read “for 5 days” for “for 2 days”.
The subject of assay [14] is P388. The assay can be described thus: In vivo antitumor activity against P-388 lymphocytic leukemia in mice treated with a dose of 200 mg/kg for 5 days.

Molecules are shown by their SMILES.

Regarding `CN(C)CCNc1ccc(CO)c2oc3ccc(O)cc3c(=O)c12`, the T/C in the assay on P388 [1] is 128; in the assay on P388 [2], 170.
In the case of `Cc1ccc(NCCN(C)C)c2c(=O)c3cc(O)ccc3oc12`, the T/C with P388 [3] was determined as 99; with P388 [4] it was 106; in the assay with P388 [2], 108.
Turning to `CN(C)CCNc1ccc(CO)c2sc3ccccc3c(=O)c12`, the T/C is listed as 94 with P388 [4], 114 in the assay on P388 [2] and 150 in the assay with P388 [5].
In the case of `CCN(CC)CCNc1ccc(CO)c2sc3ccc(O)cc3c(=O)c12`, the T/C in the assay with P388 [6] is given as 207; in the assay with P388 [7], 163; with P388 [8] it was 207; in the assay on P388 [9], 179.
`CCN(CC)CCNc1ccc(C)c2oc3ccc(O)cc3c(=O)c12`: the T/C is reported as 106 with P388 [3], 106 in the assay with P388 [4] and 117 in the assay on P388 [2].
On to `CCN(CC)CCNc1ccc(C)c2sc3ccccc3c(=O)c12` [LUCANTHONE], for which, in the assay with P388 [5], the T/C came to 158.
For the compound `CCN(CC)CCNc1ccc(CO)c2sc3ccccc3c(=O)c12` [HYCANTHONE], the T/C in the assay with P388 [10] is given as 165.
`CN(C)CCNc1ccc(CO)c2sc3ccc(O)cc3c(=O)c12`: the T/C in the assay on P388 [11] came out at 194; with P388 [12] it was 160; in the assay on P388 [13] it was 175; in the assay on P388 [14] it was 222.
For `CCN(CC)CCNc1ccc(CO)c2oc3ccc(O)cc3c(=O)c12`, the T/C came to 163 in the assay on P388 [1], 181 with P388 [2] and 214 in the assay on P388 [5].
